Data published in publication PMC4074512 (European journal of pharmacology, 2014).
Converted amounts (≈) assume the structure as drawn. Read-outs that look alike come from different tables or passages of the source. One block for each compound: values may come before it.

Legend:
ABCB1 transporter (PGP1) = ABCB1 transporter (PGP1) (Homo sapiens, UniProt P08183); assay type: cell-based; conditions: PGP1 overexpressing MDCKII cells, even at 200 μM
[1] = ref Zhang et al., 2013; cited from earlier work
[2] = system: human ectocervical tissues; conditions: three separate human ectocervical tissues; ref Zhang et al., 2013; cited from earlier work
[3] = Bidirectional flux of EFdA in Caco-2 cell monolayers; assay type: in vitro ADME; conditions: human, Caco-2, pH 7.4
How it was run: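 Caco-2 cells seeded at 2.0 × 10^5 per polycarbonate insert (1.12 cm2, 0.4 μm) and differentiated 21 days. Monolayers were washed and pre-incubated 20 min at 37°C in HBSS, then TEER was read. Donor (apical or basolateral) held 25, 100 or 400 μM compound in HBSS/25 mM HEPES pH 7.4; 2 h at 37°C with shaking, sampled 0–120 min. HPLC-UV at 260 nm. Papp = (dQ/dt)/(A×C0); efflux ratio = Papp(b-a)/Papp(a-b); n = 3.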

[4] = ref Zhang et al., 2013, cited from earlier work
Caco-2 monolayers = conditions: pH from 5.5 to 7.4, ref Zhang et al., 2013; cited from earlier work
[5] = assay type: in vitro ADME, Canine; conditions: dog, MDCK
How it was run: (§1)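 MDCKII cells seeded at 2.0 × 10^5 per polycarbonate insert (1.12 cm2, 0.4 μm) and grown 7 days; monolayers used only if TEER > 200 Ωcm2. Flux run in both directions per the Caco-2 protocol: HBSS/25 mM HEPES pH 7.4, 37°C, 2 h, serial sampling. Optional pretreatment: 5 μM EDTA in Ca/Mg-free HBSS, both sides, 5 min at 37°C, then washed. Compound by HPLC-UV, lucifer yellow by fluorescence (485/535 nm); n = 3.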

MDCKII monolayers = assay type: in vitro ADME, Canine; conditions: MDCKII monolayers; for Efflux ratio after EDTA treatment compared to non-EDTA treatment groups: all test groups; for Papp (a–b) / Papp (b-a): without EDTA treatment
How it was run: as §1

MDCKII cells [6] = test: Calcein-AM uptake assay in MDCKII cells; assay type: cell-based, Canine; conditions: MDCKII cells without PGP1 expression, calcein-AM 1 μM
MDCKII cells [7] = test: In vitro cytotoxicity, MTT assay, MDCKII cells; assay type: cell-based, Canine; conditions: 48 h, n = 8, mean ± SD
How it was run: (§2)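 Parental and PGP1-overexpressing MDCKII cells seeded at 5 × 10^3 per well, incubated 24 h at 37°C/5% CO2, then exposed 48 h to serial concentrations of DMSO-dissolved compound (DMSO ≤1% v/v). MTT (5 mg/ml solution) was added for 4 h at 37°C, formazan dissolved in DMSO, absorbance read at 595 nm; IC50 derived; mean ± SD.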

[8] = system: PGP1 overexpressing MDCKII cells; test: In vitro cytotoxicity, MTT assay, PGP1 overexpressing MDCKII cells; assay type: cell-based, Canine; conditions: 48 h, n = 8, mean ± SD
How it was run: as §2

ABCB1 transporter (PGP1), sequence (P08183 whole entry): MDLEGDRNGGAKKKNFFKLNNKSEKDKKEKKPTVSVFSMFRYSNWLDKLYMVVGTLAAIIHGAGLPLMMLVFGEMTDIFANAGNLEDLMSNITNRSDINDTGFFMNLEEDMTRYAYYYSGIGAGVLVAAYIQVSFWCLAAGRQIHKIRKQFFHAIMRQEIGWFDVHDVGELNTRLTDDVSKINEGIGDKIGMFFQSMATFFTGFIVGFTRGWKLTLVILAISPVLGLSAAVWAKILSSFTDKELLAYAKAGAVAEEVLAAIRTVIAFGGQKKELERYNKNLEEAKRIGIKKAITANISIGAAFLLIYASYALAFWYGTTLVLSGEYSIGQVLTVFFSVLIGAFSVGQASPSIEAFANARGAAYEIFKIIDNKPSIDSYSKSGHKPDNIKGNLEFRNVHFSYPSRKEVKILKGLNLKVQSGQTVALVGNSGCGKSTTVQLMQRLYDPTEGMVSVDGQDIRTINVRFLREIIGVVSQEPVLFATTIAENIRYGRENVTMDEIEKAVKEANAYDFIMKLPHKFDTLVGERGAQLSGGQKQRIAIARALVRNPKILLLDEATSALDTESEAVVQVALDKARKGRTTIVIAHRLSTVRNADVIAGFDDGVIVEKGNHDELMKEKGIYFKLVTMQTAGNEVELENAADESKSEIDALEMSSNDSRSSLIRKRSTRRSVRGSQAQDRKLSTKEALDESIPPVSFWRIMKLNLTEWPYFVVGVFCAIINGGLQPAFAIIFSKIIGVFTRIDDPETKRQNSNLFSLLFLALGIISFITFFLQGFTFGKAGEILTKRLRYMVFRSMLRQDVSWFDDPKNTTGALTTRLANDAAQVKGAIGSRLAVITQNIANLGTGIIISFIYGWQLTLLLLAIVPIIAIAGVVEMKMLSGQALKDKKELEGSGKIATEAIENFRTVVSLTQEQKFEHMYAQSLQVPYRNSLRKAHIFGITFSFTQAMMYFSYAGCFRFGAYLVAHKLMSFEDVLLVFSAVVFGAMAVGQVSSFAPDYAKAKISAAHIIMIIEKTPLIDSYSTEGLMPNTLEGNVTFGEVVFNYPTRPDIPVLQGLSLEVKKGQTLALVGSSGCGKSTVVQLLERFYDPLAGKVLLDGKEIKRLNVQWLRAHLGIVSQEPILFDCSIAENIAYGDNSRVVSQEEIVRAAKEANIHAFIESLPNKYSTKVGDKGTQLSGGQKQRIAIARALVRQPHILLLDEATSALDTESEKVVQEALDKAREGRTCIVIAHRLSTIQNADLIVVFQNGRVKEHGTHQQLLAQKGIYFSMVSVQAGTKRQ

PGP1 inhibitory effect (ABCB1 transporter (PGP1)): lack of observed PGP1 inhibitory effect
efflux ratio at 2 h [3]: > 2
efflux ratio at 2 h, 100 μM [3]: 5.7
efflux ratio at 2 h, 400 μM [3]: 2.5
Papp A→B [5]: < 1 ×10⁻⁶ cm/s
efflux ratio [5]: ~1
Efflux ratio after EDTA treatment compared to non-EDTA treatment groups (MDCKII monolayers): higher
Compound: C#C[C@]1(CO)O[C@@H](n2cnc3c(N)nc(F)nc32)C[C@@H]1O [EFdA, 4′-ethynyl-2-fluoro-2′-deoxyadenosine]
Log Po/w [1]: −1.2
Papp [2]: < 1e-06 cm/s
Change in solubility ([4]; pH from 6 to 9): no obvious change
Solubility in water [4]: 1 mg/mL (≈ 3.41 mM)
pH dependence of transport (Caco-2 monolayers): independent of pH

Compound: C=C[C@H]1C[N@@]2CC[C@H]1C[C@@H]2[C@@H](O)c1ccnc2ccc(OC)cc12 [Quinidine]
PGP1 inhibitory response (calcein fluorescence) (MDCKII cells [6]): no obvious PGP1 inhibitory response

Compound: Ivermectin
PGP1 inhibitory response (calcein fluorescence) (MDCKII cells [6]): no obvious PGP1 inhibitory response
IC50 (MDCKII cells [7]): 20 ± 2.91 µM
IC50 [8]: 12.2 ± 0.87 µM

Efflux ratio after EDTA treatment compared to non-EDTA treatment groups (MDCKII monolayers): higher
Papp (a–b) (MDCKII monolayers; 25 μM): 3.76 ± 0.12 × 10^−7cm/s
Papp (b-a) (MDCKII monolayers; 25 μM): 4.14 ± 0.40 × 10^−7cm/s
Papp (a–b) (MDCKII monolayers; 100 μM): 1.70 ± 0.06 × 10^−7cm/s
Papp (b-a) (MDCKII monolayers; 100 μM): 2.05 ± 0.12 × 10^−7cm/s
Papp (a–b) (MDCKII monolayers; 400 μM): 1.77 ± 0.31 × 10^−7cm/s
Papp (b-a) (MDCKII monolayers; 400 μM): 2.07 ± 0.46 × 10^−7cm/s
Compound: Lucifer yellow [LY]
